Assay results from ChEMBL document CHEMBL1129329, “Structure-activity studies of 6-substituted decahydroisoquinoline-3-carboxylic acid AMPA receptor antagonists. 2. Effects of distal acid bioisosteric substitution, absolute stereochemical preferences, and in vivo activity” (J Med Chem, 1996).

Key:
[1] = target: T1, Glutamate receptor ionotropic, AMPA (Rattus norvegicus, UniProt P19490+P19491+P19492+P19493); test: Antagonism at AMPA receptor by inhibition of depolarizations induced by 40 uM AMPA in rat cortical slice preparation.; assay type: functional
Mus musculus [2] = test: Effective dose to block maximal electroshock-induced convulsions in mice, administered intraperitoneally; assay type: functional; settings: ip
Glutamate NMDA receptor [3] = test: Antagonism at NMDA receptor by inhibition of depolarizations induced by 40 uM NMDA in rat cortical slice preparation.; assay type: functional
[4] = target: T1, Glutamate receptor ionotropic, AMPA; test: (§1) Binding affinity against Ionotropic glutamate receptor AMPA using [3H]AMPA 19755 radioligand; assay type: protein-complex assay
Mus musculus [5] = test: (§2) Effective dose to produce neurological impairments in mice using the horizontal screen assay, administered intraperitoneally; assay type: functional; settings: ip
Procedure, shortened: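 Mice dosed intraperitoneally 30 min before testing were placed on a horizontal screen, which was then turned upside down. Unimpaired mice climb back to the top within 2 min; failure indicates neurological impairment. This was done before MES testing.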

[6] = target: Glutamate receptor ionotropic, kainate; test: Antagonism at Ionotropic glutamate receptor kainate by inhibition of depolarizations induced by 10 uM kainic acid in rat cortical slice preparation.; assay type: functional
Mus musculus [7] = test: Effective dose to block lethality induced by 200 mg/kg ip dose of NMDA; assay type: functional; settings: route intraperitoneal
Procedure, shortened: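 Mice dosed ip 30 min before a 200 mg/kg ip NMDA challenge; protection from lethality recorded and ED50 (mg/kg, ip) derived.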

Mus musculus [8] = test: Effective dose to block ATPA-induced muscle rigidity in mice at a dose of 30mg/kg, administered intravenously; assay type: functional; settings: iv
Procedure, shortened: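 Mice given test agent ip 30 min before iv challenge with ATPA (30 mg/kg), a systemic AMPA agonist that produces characteristic muscle rigidity.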

[9] = target: T1, Glutamate receptor ionotropic, AMPA; test: Compound was tested for Ionotropic glutamate receptor AMPA antagonistic activity by measuring its ability to inhibit depolarizations induced by 40 uM AMPA in rat cortical slice preparation.; assay type: functional
Glutamate NMDA receptor [10] = test: Affinity of [3H]-CGS- 19755 radioligand to rat N-methyl-D-aspartate (NMDA) receptor; assay type: protein-complex assay
[11] = target: Glutamate receptor ionotropic, kainate; test: Binding affinity against Ionotropic glutamate receptor kainate using [3H]-Kainic acid 19755 radioligand; assay type: protein-complex assay
Procedure, shortened: (§3)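 Displacement of radioligand binding in rat cortical tissue: [3H]AMPA for AMPA sites, [3H]kainic acid for kainate sites. Assays run in triplicate unless otherwise indicated; some IC50 values come from a single assay.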

Glutamate NMDA receptor [12] = test: Compound was tested for NMDA receptor antagonistic activity by measuring its ability to inhibit depolarizations induced by 40 uM NMDA in rat cortical slice preparation.; assay type: functional
Mus musculus [13] = test: Effective dose to block ATPA-induced muscle rigidity in mice at a dose of 30 mg/kg administered intraperitoneally; settings: ip
[14] = target: Glutamate receptor ionotropic, kainate; test: Compound was tested for Ionotropic glutamate receptor kainate antagonistic activity by measuring its ability to inhibit depolarizations induced by 10 uM kainic acid in rat cortical slice preparation.; assay type: functional
[15] = target: T2, Glutamate receptor ionotropic, AMPA (Rattus norvegicus) (UniProt P19491+P19492+P19493+P19490); test: Compound was tested for AMPA receptor antagonistic activity by measuring its ability to inhibit depolarizations induced by 40 uM AMPA in rat cortical slice preparation at 100 uM; assay type: functional
[16] = target: T2, Glutamate receptor ionotropic, AMPA (Rattus norvegicus); test: as §1; assay type: protein-complex assay; settings: concentration not given here; procedure, shortened: as §3
[17] = target: T1, Glutamate receptor ionotropic, AMPA; test: Compound was tested for AMPA receptor antagonistic activity by measuring its ability to inhibit depolarizations induced by 10 uM quisqualic acid in rat cortical slice preparation.; assay type: functional
Mus musculus [18] = test: as §2; assay type: functional; settings: ip; remark: listed apart in the source
Procedure, shortened: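 Mice dosed ip 30 min beforehand are placed on a horizontal screen, which is then turned upside down. Unimpaired mice climb back to the top within 2 min.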

[19] = target: Glutamate NMDA receptor (Rattus norvegicus) (UniProt P35439+Q00959+Q00960+Q00961+Q62645+Q8VHN2+Q9R1M7); test: Compound was tested for NMDA receptor antagonistic activity by measuring its ability to inhibit depolarizations induced by 40 uM NMDA in rat cortical slice preparation at 100 uM; assay type: functional

## O=C(O)[C@@H]1C[C@H]2C[C@@H](CS(=O)(=O)c3nnc[nH]3)CC[C@H]2CN1 (stereo in doubt; 36)
[1]
  IC50: 2.16 µM
Mus musculus [2]
  ED50: 9.5 mg/kg
Glutamate NMDA receptor [3]
  IC50: > 100 µM
[4]
  IC50: 1.7 µM
Mus musculus [5]
  ED50: 25.2 mg/kg
[6]
  IC50: 10 µM

## O=C(O)[C@@H]1C[C@H]2C[C@@H](c3nnn[nH]3)CC[C@H]2CN1
Mus musculus [7]
  ED50: 19.4 mg/kg
Mus musculus [2]
  ED50: 24.1 mg/kg
Mus musculus [8]
  ED50: 44.5 mg/kg

## O=C(O)[C@@H]1C[C@H]2C[C@@H](CSc3nn[nH]n3)CC[C@H]2CN1 (racemic)
[9]
  IC50: 19.8 µM
Glutamate NMDA receptor [10]
  IC50: 29.4 µM
[11]
  IC50: 30.1 µM
[4]
  IC50: 0.9 µM
Glutamate NMDA receptor [12]
  IC50: > 100 µM

## CCOC(=O)[C@@H]1C[C@H]2C[C@@H](CCc3cc(OC)no3)CC[C@H]2CN1C(=O)OC
Glutamate NMDA receptor [10]
  IC50: > 100 µM
Glutamate NMDA receptor [3]
  IC50: > 100 µM

## O=C(O)[C@@H]1C[C@H]2C[C@H](CCc3nnn[nH]3)CC[C@H]2CN1 (stereo in doubt; (-)49)
Glutamate NMDA receptor [10]
  IC50: 76.9 µM

## O=C(O)[C@H]1C[C@@H]2C[C@H](CCc3nnn[nH]3)CC[C@@H]2CN1
[1]
  IC50: > 100 µM
[11]
  IC50: > 100 µM
[4]
  IC50: > 100 µM
[6]
  IC50: > 100 µM

## O=C(O)[C@@H]1C[C@H]2C[C@@H](CCc3nn[nH]n3)CC[C@H]2CN1 (racemic) [TEZAMPANEL ANHYDROUS]
Mus musculus [2]
  ED50: 9 mg/kg
Mus musculus [5]
  ED50: 19.6 mg/kg
Mus musculus [13]
  ED50: 3.6 mg/kg

## O=C(O)[C@H]1C[C@@H]2C[C@@H](CSc3nn[nH]n3)CC[C@@H]2CN1
[14]
  IC50: 29.1 µM
[9]
  IC50: 9 µM
Glutamate NMDA receptor [10]
  IC50: > 100 µM
[11]
  IC50: 27.9 µM
[4]
  IC50: 17.8 µM
Glutamate NMDA receptor [12]
  IC50: > 100 µM

## O=C(O)[C@@H]1C[C@H]2C[C@H](CCS(=O)(=O)O)CC[C@H]2CN1
[1]
  IC50: > 100 µM
Glutamate NMDA receptor [10]
  IC50: > 100 µM
[11]
  IC50: > 100 µM
Glutamate NMDA receptor [3]
  IC50: > 100 µM
[4]
  IC50: > 100 µM
[6]
  IC50: > 100 µM

## O=C(O)[C@@H]1C[C@H]2C[C@@H](Cn3nnc(S)n3)CC[C@H]2CN1 (racemic)
Glutamate NMDA receptor [10]
  IC50: > 10 µM
[15]
  inhibition: 55%
[11]
  IC50: > 100 µM
Glutamate NMDA receptor [3]
  IC50: > 100 µM
[16]
  inhibition: 57.9%
[6]
  IC50: > 100 µM

## O=C(O)CC[C@H]1CC[C@H]2CN[C@H](C(=O)O)C[C@H]2C1
Glutamate NMDA receptor [10]
  IC50: 43.9 µM
Mus musculus [2]
  ED50: > 100 mg/kg
[11]
  IC50: > 100 µM
Glutamate NMDA receptor [3]
  IC50: 57 µM
[4]
  IC50: 27.8 µM
Mus musculus [5]
  ED50: > 100 mg/kg
Mus musculus [13]
  ED50: > 100 mg/kg
[17]
  IC50: 42 µM
[6]
  IC50: > 100 µM

## O=C(O)[C@@H]1C[C@H]2C[C@H](CSc3nn[nH]n3)CC[C@H]2CN1 (stereo in doubt; (-)28)
[14]
  IC50: > 100 µM
[9]
  IC50: > 100 µM
Glutamate NMDA receptor [10]
  IC50: 29.8 µM
[11]
  IC50: > 100 µM
[4]
  IC50: 70.5 µM
Glutamate NMDA receptor [12]
  IC50: 62.2 µM

## O=C(O)[C@@H]1C[C@H]2C[C@H](CCc3cc(O)no3)CC[C@H]2CN1
Glutamate NMDA receptor [10]
  IC50: > 100 µM
Mus musculus [2]
  ED50: 31.1 mg/kg
[11]
  IC50: > 100 µM
[4]
  IC50: > 100 µM
Mus musculus [13]
  ED50: 8.8 mg/kg
Mus musculus [18]
  ED50: > 100 mg/kg

## O=C(O)CC[C@@H]1CC[C@H]2CN[C@H](C(=O)O)C[C@H]2C1
[1]
  IC50: > 100 µM
Glutamate NMDA receptor [10]
  IC50: > 100 µM
[11]
  IC50: > 100 µM
Glutamate NMDA receptor [3]
  IC50: > 100 µM
[4]
  IC50: > 100 µM
[6]
  IC50: > 100 µM

## O=C(O)[C@@H]1C[C@H]2C[C@@H](CCc3nn[nH]n3)CC[C@H]2CN1
[19]
  inhibition: 60%

## O=C(O)[C@@H]1C[C@H]2C[C@H](CCc3nnn[nH]3)CC[C@H]2CN1 (stereo in doubt; (+)49)
[1]
  IC50: 21.9 µM
[11]
  IC50: 87 µM
[4]
  IC50: 31.5 µM
[6]
  IC50: 28.9 µM

## CCOC(=O)[C@@H]1C[C@H]2C[C@@H](CCP(=O)(OCC)OCC)CC[C@H]2CN1C(=O)OC
[1]
  IC50: > 100 µM
Glutamate NMDA receptor [10]
  IC50: > 100 µM
Glutamate NMDA receptor [3]
  IC50: > 100 µM
[4]
  IC50: > 100 µM
[6]
  IC50: > 100 µM
